The values that follow come from ChEMBL document CHEMBL3232837, “Synthesis and evaluation of new Hsp90 inhibitors based on a 1,4,5-trisubstituted 1,2,3-triazole scaffold” (J Med Chem, 2014).

Activity calls are given as the source filed them. The rule behind the calls is not given here.

In series [1] the test system is Mus musculus. In words: In vivo inhibition of HSP90 in human A431 cells overexpressing EGFR xenografted in CD-1 nude mouse assessed as induction of HSP70 protein expression at 8 mg/kg, ip administered as q4d/week for 2 weeks starting 3 days after tumor injection measured at 2 hrs post last dose by Western blot analysis. Set-up: dose 8 mg/kg. The format is functional, organism-based. The note with it: A-431. An outline of the steps:
(§1)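 Nude-mouse s.c. xenografts given i.p. compound from day 3. Tumors excised 2 h (A431) or 6 h (GTL-16) after last dose and homogenized in tissue protein extraction reagent with 10 µg/ml protease inhibitor cocktail. Whole lysates analysed by Western blot with actin as loading control; two tumor samples per group shown.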
A general note: A xenograft is tissue or cells of one species grown in another, often human tumour cells in immunodeficient mice.

Series [2] relates to Mus musculus. In words: In vivo inhibition of HSP90 in human GTL16 cells overexpressing c-Met xenografted in CD-1 nude mouse assessed as downregulation of c-Met protein expression at 8 mg/kg, ip administered as q4d/week for 2 weeks starting 3 days after tumor injection measured at 6 hrs post last dose by Western blot analysis. In kind it is functional, organism-based. Set-up: dose 8 mg/kg. The essentials:
as §1

The subject of series [3] is Mus musculus. Kind of series: In vivo inhibition of HSP90 in human A431 cells overexpressing EGFR xenografted in CD-1 nude mouse assessed as downregulation of CDK4 protein expression at 8 mg/kg, ip administered as q4d/week for 2 weeks starting 3 days after tumor injection measured at 2 hrs post last dose by Western blot analysis. In kind it is functional, organism-based. Set-up: dose 8 mg/kg. Particulars: A-431. An outline of the steps: as §1

Series [4] relates to Mus musculus. Kind of series: Toxicity in CD-1 nude mouse xenografted with human GTL16 cells overexpressing c-Met assessed as mortality at 5 mg/kg, ip administered as q4d/week for 2 weeks starting 3 days after tumor injection measured on day 5 post last dose relative to vehicle-treated control. In kind it is organism-based. On the set-up: dose 5 mg/kg, route intraperitoneal. Particulars: in vivo. The essentials:
(§2)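 S.c. right-flank xenografts, 5 × 10^6 cells, in female athymic nude mice 5-6 weeks old. Intraperitoneal dosing in 10 mL/kg from day 3 post-implant. Lethal toxicity counted as deaths in treated mice occurring before the first control mouse died, reported as dead/treated (8 per group). Body weight loss was also tracked from the first treatment day.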

Series [5] addresses Heat shock protein HSP 90-beta (Homo sapiens) (UniProt P08238). In words: Inhibition of HSP90 in human A431 cells overexpressing EGFR assessed as downregulation of EGFR protein expression after 24 hrs by Western blot analysis. In kind it is cell-based. The note with it: A-431. The essentials: (§3)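 A431 cells treated 24 h after seeding for 24 h over a concentration range; 17-DMAG 0.2 µM as reference. Cells lysed in RIPA buffer with protease and phosphatase inhibitors, protein measured by Bradford. Equal protein run on SDS-PAGE and blotted to nitrocellulose, then probed for EGFR, Cdk4, Akt, Hsp70 and actin. ECL detection; densitometry normalized to β-actin. Run at least twice.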
In general terms: Immunoblotting shows a protein as a band on a membrane.

Series [6] is described as follows: Antitumor activity against human GTL16 cells overexpressing c-Met xenografted in CD-1 nude mouse assessed as tumor growth inhibition at 5 mg/kg, ip administered as q4d/week for 2 weeks starting 3 days after tumor injection measured on day 5 post last dose relative to vehicle-treated control. In kind it is functional. Particulars: GTL 16, ip, route intraperitoneal, read-out: TGI. An outline of the steps: (§4)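 Female athymic nude mice, 5-6 weeks old, inoculated s.c. in right flank with 5 × 10^6 exponentially growing tumor cells. Intraperitoneal dosing in 10 mL/kg, starting 3 days post-implant. Tumor volume = d²·D/2 from calipered shortest and longest diameters, measured biweekly. TVI% = 100 − (mean TV treated/mean TV control × 100), scored 5 days after last dose. Mann-Whitney test vs vehicle group; 8 mice per group.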

The subject of series [7] is Mus musculus. In words: In vivo inhibition of HSP90 in human GTL16 cells overexpressing c-Met xenografted in CD-1 nude mouse assessed as downregulation of AKT protein expression at 8 mg/kg, ip administered as q4d/week for 2 weeks starting 3 days after tumor injection measured at 6 hrs post last dose by Western blot analysis. The format is functional, organism-based. On the set-up: dose 8 mg/kg. An outline of the steps: as §1

For series [8], the system named is Mus musculus. In words: Toxicity in CD-1 nude mouse xenografted with human A431 cells overexpressing EGFR assessed as body weight loss at 8 mg/kg, ip administered as q4d/week for 2 weeks starting 3 days after tumor injection measured on day 5 post last dose relative to vehicle-treated control. The format is organism-based, A-431. Set-up: dose 8 mg/kg, route intraperitoneal. Particulars: in vivo. An outline of the steps: (§5)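 Female athymic nude mice carrying s.c. xenografts, dosed i.p. (mg/10 mL/kg per administration) starting 3 days after tumor injection. BWL% = 100 − (mean BW day x/mean BW day 1 × 100), day 1 being the first treatment day. Maximum BWL% recorded. Lethal toxicity counted as deaths before the first control death.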

For series [9], the target named is Heat shock protein HSP 90-beta (Homo sapiens) (UniProt P08238). Kind of series: Inhibition of HSP90 in human A431 cells overexpressing EGFR assessed as downregulation of AKT protein expression after 24 hrs by Western blot analysis. The format is cell-based. Particulars: A-431. An outline of the steps:
as §3

Series [10] deals with Mus musculus. In words: In vivo inhibition of HSP90 in human GTL16 cells overexpressing c-Met xenografted in CD-1 nude mouse assessed as downregulation of CDK4 protein expression at 8 mg/kg, ip administered as q4d/week for 2 weeks starting 3 days after tumor injection measured at 6 hrs post last dose by Western blot analysis. On the set-up: dose 8 mg/kg. In kind it is functional, organism-based. The essentials: as §1

For series [11], the target named is Heat shock protein HSP 90-beta (Homo sapiens) (UniProt P08238). In words: Inhibition of HSP90 in human A431 cells overexpressing EGFR assessed as induction of HSP70 protein expression after 24 hrs by Western blot analysis. In kind it is cell-based. The note with it: A-431. An outline of the steps: as §3
The target is the same in series [12]. Kind of series: Inhibition of HSP90 in human A431 cells overexpressing EGFR assessed as downregulation of CDK4 protein expression after 24 hrs by Western blot analysis. The format is cell-based. The note with it: A-431. An outline of the steps: as §3
Series [13] relates to Mus musculus. In words: Toxicity in CD-1 nude mouse xenografted with human A431 cells overexpressing EGFR assessed as mortality at 8 mg/kg, ip administered as q4d/week for 2 weeks starting 3 days after tumor injection measured on day 5 post last dose relative to vehicle-treated control. In kind it is organism-based, A-431. On the set-up: dose 8 mg/kg, route intraperitoneal. Particulars: in vivo. An outline of the steps: as §2

The subject of series [14] is Mus musculus. In words: In vivo inhibition of HSP90 in human GTL16 cells overexpressing c-Met xenografted in CD-1 nude mouse assessed as induction of HSP70 protein expression at 8 mg/kg, ip administered as q4d/week for 2 weeks starting 3 days after tumor injection measured at 6 hrs post last dose by Western blot analysis. The format is functional, organism-based. On the set-up: dose 8 mg/kg. The essentials:
as §1

A further series has as its system A-431. Kind of series: Antitumor activity against human A431 cells overexpressing EGFR xenografted in CD-1 nude mouse assessed as tumor growth inhibition at 8 mg/kg, ip administered as q4d/week for 2 weeks starting 3 days after tumor injection measured on day 5 post last dose relative to vehicle-treated control. The format is functional. The note with it: A-431, ip, route intraperitoneal, read-out: TGI. An outline of the steps: as §4

Series [15] deals with Mus musculus. Kind of series: In vivo inhibition of HSP90 in human A431 cells overexpressing EGFR xenografted in CD-1 nude mouse assessed as downregulation of AKT protein expression at 8 mg/kg, ip administered as q4d/week for 2 weeks starting 3 days after tumor injection measured at 2 hrs post last dose by Western blot analysis. In kind it is functional, organism-based. Set-up: dose 8 mg/kg. Particulars: A-431. An outline of the steps: as §1

Series [16] deals with Heat shock protein HSP 90-alpha (Homo sapiens, UniProt P07900). In words: Displacement of GM-FITC from full-length recombinant human Hsp90-alpha after 4 hrs by fluorescence polarization assay. Background: Polarisation of emitted light reports the rotation of a fluorescent probe.
Series [17] deals with Mus musculus. In words: In vivo inhibition of HSP90 in human A431 cells overexpressing EGFR xenografted in CD-1 nude mouse assessed as downregulation of EGFR protein expression at 8 mg/kg, ip administered as q4d/week for 2 weeks starting 3 days after tumor injection measured at 2 hrs post last dose by Western blot analysis. The format is functional, organism-based. On the set-up: dose 8 mg/kg. The note with it: A-431. An outline of the steps:
as §1

The subject of series [18] is Mus musculus. In words: Toxicity in CD-1 nude mouse xenografted with human GTL16 cells overexpressing c-Met assessed as body weight loss at 5 mg/kg, ip administered as q4d/week for 2 weeks starting 3 days after tumor injection measured on day 5 post last dose relative to vehicle-treated control. The format is organism-based. On the set-up: dose 5 mg/kg, route intraperitoneal. The note with it: in vivo. The essentials: as §5

A further series deals with NCI-H460. In words: Cytotoxicity against human NCI-H460 cells assessed as growth inhibition after 72 hrs by SRB assay. In kind it is functional, cell-based. The note with it: NCI-H460, 72 h. The essentials:
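NCI-H460 cells grown in RPMI-1640 with 10% heat-inactivated FBS, seeded at about 10% confluence and allowed 24 h recovery. Exposed to graded drug concentrations or solvent for 72 h. Surviving fraction measured by sulforhodamine B. IC50 is the concentration giving a 50% drop in cell number vs vehicle, from dose-response curve fitting; mean of n=4 with SD.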

Heat shock protein HSP 90-beta (Homo sapiens), sequence (P08238 whole entry): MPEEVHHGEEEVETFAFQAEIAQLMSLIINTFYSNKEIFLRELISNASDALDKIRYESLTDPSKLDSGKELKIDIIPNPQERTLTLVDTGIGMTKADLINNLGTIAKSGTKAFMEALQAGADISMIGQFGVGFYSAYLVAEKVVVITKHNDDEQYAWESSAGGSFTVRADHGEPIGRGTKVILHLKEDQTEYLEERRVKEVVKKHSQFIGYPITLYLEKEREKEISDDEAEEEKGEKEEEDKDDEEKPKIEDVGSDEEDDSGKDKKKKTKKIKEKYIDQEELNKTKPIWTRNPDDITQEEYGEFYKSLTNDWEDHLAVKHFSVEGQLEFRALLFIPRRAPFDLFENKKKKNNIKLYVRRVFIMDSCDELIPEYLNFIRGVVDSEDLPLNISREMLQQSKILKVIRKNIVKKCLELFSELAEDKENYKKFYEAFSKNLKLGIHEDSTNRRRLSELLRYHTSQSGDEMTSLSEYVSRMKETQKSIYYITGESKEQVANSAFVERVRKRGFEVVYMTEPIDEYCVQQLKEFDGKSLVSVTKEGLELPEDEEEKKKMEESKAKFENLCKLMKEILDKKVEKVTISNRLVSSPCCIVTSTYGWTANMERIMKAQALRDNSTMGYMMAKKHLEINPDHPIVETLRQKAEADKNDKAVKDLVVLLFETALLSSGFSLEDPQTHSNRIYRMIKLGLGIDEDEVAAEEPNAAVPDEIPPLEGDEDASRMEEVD

Usually IC50 stands for the point on the concentration scale where inhibition reaches its midpoint. For the compound `CCNC(=O)c1nnn(-c2cc(C(C)C)c(O)cc2O)c1-c1ccc(CN2CCCC(O)C2)cc1` (stereo not given), the inhibition result with Mus musculus [1], in the series with Mus musculus [2], in the series on Mus musculus [3], in the series with Mus musculus [7], in the series with Mus musculus [10] and in the series with Mus musculus [14] was “Active” each time. Further, the inhibition entry in the series with Mus musculus [15] and in the series with Mus musculus [17] was “Active” throughout. The Activity result in the series on Mus musculus [4] and in the series on Mus musculus [13] was “Non-toxic” in each case. The inhibition entry in [5], in series [9], in [11] and in series [12] was “Dose-dependent effect” throughout. For the same compound, in [6], the inhibition in vivo at 5 mg/kg turned out to be 42%. For the same compound, the Imax is 7% in the series on Mus musculus [8] and 17% in the series on Mus musculus [18]. Moreover, in the series on A-431, the inhibition in vivo at 8 mg/kg was determined as 45%. The IC50 was found to be 23 nM in series [16] and 62 nM with NCI-H460.
